L major viab: Leishmania major promastigote growth inhibition; Leishmania major promastigotes, resazurin fluorescence viability; inhibition, % at 10 µM; 200,000 compounds, 9% hits; AID 1063; in the data active means inhibition above about 50%;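 further: promastigotes grown with compound for 44 hours at 28 °C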
Ba/F3 V617F tox: loss of viability in JAK2V617F-driven Ba/F3 cells. Ba/F3 EpoR-JAK2V617F viability, ATP luminescence. inhibition, % at 5.6 µM. 220,000 compounds, 1.1% hits;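 active means inhibition above the campaign mean plus 3 SD over all tested compounds, cut at about 24% in these data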;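 further: cytokine-independent growth of Ba/F3 cells driven by EpoR plus mutant JAK2; 0% = DMSO-treated cells and 100% = JAK inhibitor I control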
b-catenin transl: modulators of beta-catenin nuclear translocation; nuclear translocation activity, % at 5 µM; 190,000 compounds, 0.3% hits; HeLa beta-catenin nuclear translocation, immunofluorescence imaging;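 active means nuclear translocation activity above 50% at 5 µM, with a well cell count of 50 or more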;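 further: per-cell ratio of nuclear to cytoplasmic median beta-catenin stain intensity; plate controls were DMSO negative control for no effect and GSK-3 inhibitor IX positive control for full effect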
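Test system: human HeLa cell line; Doses: 5 µM primary, 0.02–20 µM confirmation; Incubation: 24 h compound exposure, 37°C; Detection: beta-catenin immunofluorescence imaging with DAPI; Read-out: beta-catenin nuclear/cytoplasmic ratio, % activation.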
MT stabilizer: stabilizes microtubules in HeLa cells; HeLa tubulin immunostaining HCS, 24 h; share of cells brighter than vehicle mean+2SD; % tubulin-high responders, % at 10 µM; 200,000 compounds, 0.83% hits;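 active means plate Z-score above 3 for both tubulin-high and condensed-nucleus cell shares, with cell loss under 80%, at 10 µM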;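 further: anti alpha tubulin signal scored within the nucleus-defined area of each cell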
BaF3 parental: reduces parental Ba/F3 cell viability, JAK2V617F counter-screen. 220,000 compounds, 1.1% hits. inhibition, % at 5.6 µM. AID 1486. CellTiter-Glo ATP luminescence;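 active means inhibition above a per-campaign cutoff, the mean inhibition of all tested compounds plus 3 SD, cut at about 27% in these data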;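 further: 0% = DMSO wells and 100% = JAK Inhibitor I control wells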
APP transl inh: APP translation inhibition. SH-SY5Y APP 5'UTR-luciferase reporter, luminescence. inhibition, % at 2 µM. 190,000 compounds, 0.82% hits. AID 1285;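 active means inhibition above a set limit, derived from the sample mean plus 3 SD, cut at about 45% in these data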
Starred values were filed as active, the others as inactive; / = no result shown. Most compounds without a hit are left out; they make up all but 9.6% or so of the library.

SMILES	L major viab	Ba/F3 V617F tox	b-catenin transl	MT stabilizer	BaF3 parental	APP transl inh
COc1ccc(C2NCCc3c2[nH]c2ccccc32)cc1CN1CCc2cc(OC)c(OC)cc2C1C (centres undefined)	/	10.1	3.1	/	5.1	/
CCN(CC)S(=O)(=O)c1ccc(NC(=O)COc2c(OC)cccc2OC)cc1	-7.1	-4.2	0.9	2.2	-2.2	-25.1
Cc1ccc(C)c(S(=O)(=O)N2CCN(Cc3ccc(O)c4ncccc34)CC2)c1	99.8*	21.2	-3.5	5.1	0.9	56.3*
O=C(O)COc1ccccc1C(Nc1cccnc1)c1cc(Cl)c2cccnc2c1O (centres undefined)	-4.7	2.9	-0.7	3.3	6.3	-13.3
Oc1ccc(Cl)cc1/C=C/c1ccc2cccc(O)c2n1	88.6*	6.8	0.6	12.3	2.8	-55.5
CCOC(=O)C1CCCN(C(=O)CN2C(=O)/C(=C/c3ccc(OC)cc3)Oc3ccccc32)C1 (centres undefined)	73.6*	-1.5	-0.9	2.9	4.6	-22.4
Cc1nc([N+](=O)[O-])c(NCCO)n1Cc1ccccc1	-0.1	-2.6	-0.7	1.4	2.4	-3.2
Cc1ccc(NC(=O)N(C2CCCCC2)C(C)c2cccnc2)cc1C (centres undefined)	83.2*	2.1	/	4.0	5.6	-2.6
CN(C)CCn1c(=O)n(Cc2ccco2)c(=O)c2c3c(sc21)CCCCC3	88.1*	-1.6	0.5	1.5	1.6	8.4
Cc1cc(-c2n[nH]c(=S)n2/N=C/c2cccc([N+](=O)[O-])c2)n[nH]1	50.5*	-1.2	-4.0	1.9	5.4	10.6
COc1ccc(NC(=O)/C(C#N)=C/c2ccc(Sc3nncn3C)c([N+](=O)[O-])c2)cc1	31.1	0.9	-4.4	4.8	2.8	-12.3
Cc1ccc(S(=O)(=O)NCc2ccc(C(=O)NC3CC3)cc2)cc1	-1.2	-0.5	-0.3	1.9	0.4	-0.4
NC(=O)c1nc(C2CCCCC2)nc2c1[nH]c(=O)n2-c1ccc(F)cc1	54.1*	3.4	/	5.9	9.4	-7.2
Cc1ccc(C)c2c1cc(C)c1nnc(SCC(=O)NCc3ccc4c(c3)OCO4)n12	70.3*	0.1	-0.4	3.3	8.1	-12.3
O=C1CCC(=O)N1CN(Cc1ccco1)CN1C(=O)CCC1=O	0.5	-0.6	-2.7	5.0	1.7	11.1
COc1cccc(-c2cc(=O)c3cc(NC(C)=O)ccc3[nH]2)c1	-1.8	2.0	/	29.8*	2.6	-1.0
Fc1ccc(-c2nn(-c3ccccc3)cc2CNCc2ccccc2)cc1	80.2*	1.0	-0.3	3.7	-0.4	4.0
CC(C)CNC(=O)NC(=O)COC(=O)COc1ccc(Cl)cc1Cl	/	0.0	-0.9	/	0.4	/
COc1ccccc1NC(=O)CN1CCN(C2c3ccccc3-c3ccccc32)CC1	57.5*	0.3	-1.5	5.3	2.8	3.6
C=CCc1ccc(OCCN2CCc3ccccc3C2)c(OC)c1	83.2*	-2.0	0.5	3.5	1.2	5.2
COC(=O)C1=CN(C(C)C)C=C(C(=O)OC)C1c1cc(Br)c(OC)c(OC)c1	100.1*	-2.9	1.1	2.4	4.4	7.3
COCCCn1c(SCC(=O)NCc2ccco2)nc2sc3c(c2c1=O)CCC3	50.6*	-3.4	1.7	3.2	0.8	7.4
Cc1ccc2c(c1)C(SCC(=O)NCCc1ccccc1)CC1(CCCC1)O2 (centres undefined)	-4.0	0.2	-3.0	4.6	4.3	-15.9
Oc1cccc(/C=N/Nc2cc(N3CCOCC3)nc(N3CCOCC3)n2)c1	61.5*	2.4	-1.8	3.5	6.2	14.7
COc1ccc(CNCC(O)COc2ccc(C)cc2[N+](=O)[O-])cc1 (centres undefined)	/	4.2	-0.6	/	-0.7	/
SMILES	L major viab	Ba/F3 V617F tox	b-catenin transl	MT stabilizer	BaF3 parental	APP transl inh
Cc1nc(NC(=O)c2ccc(Cl)cc2)sc1-c1csc(Nc2cccc(F)c2)n1	10.3	0.4	5.5	39.9*	9.2	-66.7
O=C(O)c1cccc(N/N=C/C2=C(Cl)c3cc(Cl)ccc3SC2)c1	-13.1	-2.4	0.7	2.7	-1.6	-194.8
O=S(=O)(NC1=NCCCCC1)c1ccccc1Cl	/	-3.7	1.1	/	0.1	/
Cc1ccc(-n2c(N)c(C(=O)Nc3c(C)n(C)n(-c4ccccc4)c3=O)c3nc4ccccc4nc32)cc1	59.8*	-2.8	1.0	4.7	1.2	2.5
O=C(O)Cc1cn(Cc2ccc(F)cc2)c2ccccc12	-10.8	-0.3	-0.2	2.1	12.7	-4.5
Cn1cc(CN2CCc3ccccc3C2)c2ccccc21	15.0	8.8	/	2.4	17.6	6.9
CCCCC[n+]1ccn(C2=C([O-])c3ccccc3C(=O)/C2=N\S(=O)(=O)c2ccccc2)c1	90.5*	-2.0	0.0	2.1	1.2	2.5
COc1cc(CNC2CCCCCCC2)cc(Br)c1OCC#N	75.1*	0.8	-1.3	3.2	6.9	3.0
CC1(C)OC(=O)N(CCC(=O)Nc2cccc(F)c2)C1(C)O (centres undefined)	-5.2	0.8	0.4	5.8	4.9	-4.3
CC1=C(C(=O)Nc2ccccc2)C(c2cccc([N+](=O)[O-])c2)Nc2nc3ccccc3n21 (centres undefined)	97.7*	-3.0	1.4	1.4	2.7	-0.1
c1ccc2c(Nc3ccc4c(c3)OCCO4)c3c(nc2c1)CCC3	87.9*	2.0	4.0	6.7	8.9	2.5
Cc1cc(Sc2nnc(/N=C/N(C)C)s2)c2ccccc2n1	/	90.4*	-4.1	/	73.3*	/
COc1ccc(-c2nc(CN(CC3CCC(=O)N3)C(C)C)c(C)o2)c(C)c1C (centres undefined)	79.2*	3.6	-0.2	3.6	4.7	6.2
CC(C)Sc1nc2ccccc2n1CC(=O)O	-7.7	-3.3	2.0	2.2	1.7	10.2
CCOc1ccc(OCCn2ccnc2)cc1	28.6	0.4	/	2.4	4.8	-4.2
N#CC1=C(N)Oc2c(ccc3ccccc23)C1c1ccsc1 (centres undefined)	1.1	4.3	/	12.9	7.4	-57.0
N#Cc1cc2c(nc1Cl)CCC2	/	-0.3	-0.5	/	-3.1	/
O=[N+]([O-])c1ccc(C[n+]2cccc3ccc4cccnc4c32)cc1	17.0	59.7*	-1.7	2.6	76.0*	-26.4
Cc1ccc(C(=O)Nc2nnc(C)s2)cc1	-5.1	-0.4	-0.8	4.8	3.3	-85.8
Cc1ccc(S(=O)(=O)N2CCC(=O)N(CCOC(=O)Nc3ccc(F)cc3)CC2)cc1	1.6	-5.3	/	4.1	3.2	17.5
Cc1ccc(CNCCC2=CCCCC2)cc1	69.7*	1.9	0.5	2.1	4.8	-16.7
O=C(Nc1cccc([N+](=O)[O-])c1)c1ccncc1	9.2	-0.3	3.3	3.0	3.0	-14.7
c1ccc(-c2n[nH]c(-c3ccccc3)c2-c2nc3ccccc3[nH]2)cc1	92.1*	-0.5	-0.8	3.7	3.6	-4.6
O=C(/C=C/c1cccc(Cl)c1)Nc1ccncc1	60.7*	-3.6	-1.4	1.6	0.6	-12.8
